# Assay results from different studies.
# CTSL: Procathepsin L (CTSL, Homo sapiens, UniProt P07711)
SMILES,target,read-out,mode,technique,concentration,quantity,result
CNc1ncc2c(/C=C/C(=O)N3CCC(OC)CC3)nn(Cc3cccc(C(F)(F)F)c3)c2n1,"Tyrosine-protein kinase Blk (BLK, Homo sapiens, UniProt P51451)",enzyme activity,inhibitor,radiometric,1 µM,remaining activity,84%
Cc1cc([C@@H](C)Nc2ccccc2C(=O)O)c2nc(N3CCC(F)(F)CC3)c(C#N)c(=O)n2c1,"Serine/threonine-protein kinase STK11 (STK11, Homo sapiens, UniProt Q15831)",binding,,competition with immobilised ligand,1 µM,remaining binding,92%
C=CC(C)(C)c1cc(/C=C/C(=O)c2ccc(O)cc2)c(OC)cc1O,CTSL,enzyme activity,inhibitor,,100 µM,remaining activity,95.1%
Oc1ncnc2[nH]ncc12,"Xanthine dehydrogenase/oxidase (XDH, Bos taurus, UniProt P80457)",enzyme activity,inhibitor,absorbance,53 µg/mL,inhibition,100%
O=Cc1nccc2c1[nH]c1ccccc12,CTSL,enzyme activity,inhibitor,,100 µM,remaining activity,150%
COc1cc(-c2cncc3c2CN(C)Cc2cc(N4CCNCC4)ccc2-3)cc(OC)c1OC,"Tau-tubulin kinase 2 (TTBK2, Homo sapiens, UniProt Q6IQ55)",enzyme activity,inhibitor,,1 µM,remaining activity,104%
O=C1/C(=C/c2ccc(O)c(O)c2)COc2cc(O)ccc21,CTSL,enzyme activity,inhibitor,,100 µM,remaining activity,26.7%
Nc1ncnc2c1ncn2[C@@H]1O[C@H](COP(=O)(O)OP(=O)(O)OP(=O)(O)OP(=O)(O)OP(=O)(O)OC[C@H]2O[C@@H](n3cnc4c(N)ncnc43)[C@H](O)[C@@H]2O)[C@@H](O)[C@H]1O,"Oxidized purine nucleoside triphosphate hydrolase (NUDT1, Homo sapiens, UniProt P36639)",enzyme activity,substrate,,,Km,26 µM
C=CC(=O)N1CCC(COCC(=O)N2CCN(c3nc(-c4cnc(N)nc4C(F)F)nc(N4CCOC[C@@H]4C)n3)CC2)CC1,"Ephrin type-B receptor 1 (EPHB1, Homo sapiens, UniProt P54762)",binding,,competition with immobilised ligand,1 µM,remaining binding,100%
N=c1c[n+](N2CCOCC2)[n-]o1,"NAD-dependent protein deacetylase sirtuin-1 (SIRT1, Homo sapiens, UniProt Q96EB6)",enzyme activity,inhibitor,,,KI (inactivation),27 µM
